We go through eight molecules from article PMC6294321 (Molecular cell, 2018).

Where no end group is shown, it is not given here.

Assay [1] concerns the target T1, GST-tagged KLHDC2 (kelch repeat domain, WT) (Homo sapiens, UniProt Q9Y2U9).
T1 sequence (Q9Y2U9 1-362): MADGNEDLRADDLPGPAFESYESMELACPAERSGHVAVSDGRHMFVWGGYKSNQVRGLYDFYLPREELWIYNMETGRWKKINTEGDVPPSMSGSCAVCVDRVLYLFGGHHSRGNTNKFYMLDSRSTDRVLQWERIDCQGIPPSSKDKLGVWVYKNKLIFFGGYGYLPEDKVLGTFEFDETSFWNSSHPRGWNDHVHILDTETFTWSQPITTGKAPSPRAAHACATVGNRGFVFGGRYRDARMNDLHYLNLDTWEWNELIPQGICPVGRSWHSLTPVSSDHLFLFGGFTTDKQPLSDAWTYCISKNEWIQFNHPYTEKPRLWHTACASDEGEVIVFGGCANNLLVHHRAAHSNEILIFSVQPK
Kind of assay: AlphaScreen competition assay, wild type KLHDC2. The format is binding. To be noted: USP1 vs SelK 8 aa peptide. In short, it runs like this:
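Human KLHDC2 kelch domain (aa 1–362), GST-tagged, was expressed in baculovirus-infected Hi5 cells. It was purified by glutathione agarose, Q Sepharose and Superdex-200. The assay used 0.12 nM protein on anti-GST acceptor beads and 1.7 nM biotinylated 12 aa SelK peptide on streptavidin donor beads, 5 μg/ml beads. Buffer: HEPES pH 7.5, NaCl, TCEP, Tween-20, BSA. Competitor peptides ran 2 nM–3 mM, in triplicate; IC50 by non-linear fitting.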

In assay [2] the target is GST-KLHDC2 (kelch repeat domain, amino acid 1-362) (human) (UniProt Q9Y2U9). Nature of the assay: AlphaScreen or HTRF.
The target of assay [3] is GST-KLHDC2 R241K (kelch repeat domain) (human) (UniProt Q9Y2U9). Nature of the assay: AlphaScreen or HTRF.
The target in assay [4] is T2, GST-KLHDC2 (kelch repeat domain, amino acid 1-362) (human, UniProt Q9Y2U9 1-362).
T2 sequence (looked up): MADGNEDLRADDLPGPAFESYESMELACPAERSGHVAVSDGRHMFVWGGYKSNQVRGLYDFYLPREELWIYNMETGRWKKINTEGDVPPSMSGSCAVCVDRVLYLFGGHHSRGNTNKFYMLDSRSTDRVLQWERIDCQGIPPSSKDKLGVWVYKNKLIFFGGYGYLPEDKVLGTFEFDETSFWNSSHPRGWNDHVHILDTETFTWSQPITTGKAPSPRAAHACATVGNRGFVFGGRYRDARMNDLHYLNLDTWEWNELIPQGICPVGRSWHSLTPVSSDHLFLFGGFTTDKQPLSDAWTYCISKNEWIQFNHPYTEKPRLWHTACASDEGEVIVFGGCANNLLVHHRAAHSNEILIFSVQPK
Kind of assay: AlphaScreen or HTRF.

Assay [5] deals with T3, GST-KLHDC2 R241K (kelch repeat domain) (human, UniProt Q9Y2U9 1-362, R241K).
T3 sequence (looked up): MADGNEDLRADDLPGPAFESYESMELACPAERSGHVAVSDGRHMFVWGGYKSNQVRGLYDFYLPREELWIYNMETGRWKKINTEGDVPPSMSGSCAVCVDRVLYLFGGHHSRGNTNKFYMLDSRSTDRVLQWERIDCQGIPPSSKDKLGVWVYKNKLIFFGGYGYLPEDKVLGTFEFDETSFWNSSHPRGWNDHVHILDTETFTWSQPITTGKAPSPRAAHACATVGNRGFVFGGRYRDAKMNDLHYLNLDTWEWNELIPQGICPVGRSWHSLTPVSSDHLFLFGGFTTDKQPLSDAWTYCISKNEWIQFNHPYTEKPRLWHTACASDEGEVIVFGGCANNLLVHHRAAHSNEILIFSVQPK
Kind of assay: AlphaScreen or HTRF.

The target of assay [6] is T2, GST-KLHDC2 (kelch repeat domain, amino …). Kind of assay: BLI.

For the molecule EAIGLLGG-OH [USP1-NTD degron peptide], the “fold lower potency/affinity vs SelK” value in assay [1] is given as “about 7 fold”.

The molecule “diglycine (2 aa SelK degron peptide, label-free)” registered a Kd in assay [2] of 360000 nM. For 8 aa USP1-NTD C-end degron peptide, the concentration for half-maximal inhibition (IC50) in assay [2] is 69.5 nM; in assay [3] it was 62600 nM. In turn, LRGPSPPPMAGG (peptide, UniProt Q9Y6D0 80-91, looked up) [12 aa SelK degron peptide (label-free)] displayed an IC50 in assay [4] of approximately 3 nM. For PPMAGG (peptide, UniProt Q9Y6D0 86-91, looked up) [6 aa SelK degron peptide (label-free)], the binding result in assay [4] was “binds”. On to SPPPMAGG-NH2 (peptide, UniProt Q9Y6D0 84-91, looked up) [8 aa SelK degron peptide, C-terminally amidated], for which the “fold decrease in affinity against the unmodified 8 aa peptide” value in assay [4] is approximately 1000 fold. Turning to SPPPMAGG (peptide, UniProt Q9Y6D0 84-91, looked up) [8 aa SelK C-end degron peptide (label-free, wild type)], the IC50 in assay [5] stood at 5900 nM. That is a single-digit micromolar value. With LRGPSPPPMAGG (peptide, UniProt Q9Y6D0 80-91, looked up, also: biotin, position not given here) [biotinylated 12 aa SelK degron peptide], the Kd in assay [6] is approximately 4 nM.
